Screens from PubChem BioAssay.
Shown are actives, neighbours in structure and some others; about 1.4% of the full set was active somewhere.
DDE Tn7 FP inh: inhibitors of Tn7 peptide binding to human fibrin DD(E). actives 0.13% (n = 370,000). AID 720508. inhibition, % at 8.3 µM. P02675. FP displacement of FITC-Tn7 peptide from fibrin DD(E); 0% = median of compound wells per plate;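 active = inhibition above the mean of compounds falling within the control limits plus 3 SD of them, cut at about 14% in these data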
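Assay system: human fibrin DD(E) protein / Input: 2 µM fibrin DD(E) / Benchmarks: high control of 10 µM Aha-Tn7 peptide / Measured by: fluorescence polarization of the labelled Tn7 tracer / Medium: Tris buffer with calcium and detergent, pH 7.8 / Timing: 10 min compound pre-incubation, 3 h probe incubation at room temperature / Repeats: one replicate per compound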
DNA FID counter: counter-screen for HCV NS3 helicase inhibitors: DNA intercalator displacement. AID 1845. DNA fluorescent intercalator displacement, fluorescence. inhibition, % at 7.9 µM. actives 0.17% (n = 290,000); in the data active = inhibition above about 37%;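 also: higher means more ethidium bromide displaced from hairpin DNA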
PLCb3 inh: inhibitors of human phospholipase C beta3; Purified PLC-beta3, fluorogenic substrate, fluorescence; inhibition, % at 12.2 µM; actives 0.18% (n = 370,000); in the data active = inhibition above about 11%
DDE Tn6 FP inh: disrupts Tn6 cyclic peptide binding to fibrin D-Dimer-E complex; P02675; Fibrin DD(E) TRITC-Tn6 fluorescence polarization displacement; inhibition, % at 8.3 µM; actives 0.21% (n = 370,000); AID 720509;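 active = inhibition above a per-campaign cutoff: mean of compounds within control limits plus 3 SD, cut at about 15% in these data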
PLCg1 inh: blocks human PLC-gamma1 enzyme activity | purified PLC-gamma1, fluorogenic substrate, fluorescence | P19174 | actives 0.84% (n = 370,000) | inhibition, % at 12.2 µM
Target sequence (P19174 whole entry, looked up): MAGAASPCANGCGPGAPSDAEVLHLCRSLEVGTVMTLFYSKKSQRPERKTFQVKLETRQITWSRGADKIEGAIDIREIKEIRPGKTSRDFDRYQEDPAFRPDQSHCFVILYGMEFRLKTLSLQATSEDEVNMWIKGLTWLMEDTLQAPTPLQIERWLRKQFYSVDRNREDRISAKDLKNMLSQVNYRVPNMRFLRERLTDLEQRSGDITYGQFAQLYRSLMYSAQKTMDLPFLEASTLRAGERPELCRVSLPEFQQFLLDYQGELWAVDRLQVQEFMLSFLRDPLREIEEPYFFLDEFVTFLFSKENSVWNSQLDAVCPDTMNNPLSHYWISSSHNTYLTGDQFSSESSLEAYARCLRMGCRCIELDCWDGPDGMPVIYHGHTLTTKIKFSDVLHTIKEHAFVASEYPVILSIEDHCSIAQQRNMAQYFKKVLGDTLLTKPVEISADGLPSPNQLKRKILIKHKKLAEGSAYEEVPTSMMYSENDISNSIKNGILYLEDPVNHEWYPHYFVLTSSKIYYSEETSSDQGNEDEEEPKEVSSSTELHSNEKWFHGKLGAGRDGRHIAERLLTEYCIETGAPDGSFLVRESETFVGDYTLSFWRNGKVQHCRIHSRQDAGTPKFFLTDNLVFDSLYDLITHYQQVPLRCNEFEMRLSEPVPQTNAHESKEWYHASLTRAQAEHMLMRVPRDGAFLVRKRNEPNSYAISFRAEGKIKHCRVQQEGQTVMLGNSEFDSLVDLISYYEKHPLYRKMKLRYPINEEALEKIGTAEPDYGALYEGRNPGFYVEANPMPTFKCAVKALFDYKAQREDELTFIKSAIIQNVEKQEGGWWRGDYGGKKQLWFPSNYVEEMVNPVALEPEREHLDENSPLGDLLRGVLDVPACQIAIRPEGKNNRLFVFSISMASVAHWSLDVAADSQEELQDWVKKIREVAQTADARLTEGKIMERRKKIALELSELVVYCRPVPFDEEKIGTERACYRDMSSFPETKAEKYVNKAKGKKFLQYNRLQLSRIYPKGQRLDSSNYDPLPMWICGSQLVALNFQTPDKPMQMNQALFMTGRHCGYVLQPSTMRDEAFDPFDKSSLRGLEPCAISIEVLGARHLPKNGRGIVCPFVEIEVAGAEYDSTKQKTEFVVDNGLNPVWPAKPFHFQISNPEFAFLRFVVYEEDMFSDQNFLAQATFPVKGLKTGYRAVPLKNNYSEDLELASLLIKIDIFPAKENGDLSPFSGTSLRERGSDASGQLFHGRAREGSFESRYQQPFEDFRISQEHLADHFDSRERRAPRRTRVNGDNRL
PLCgamma1 ctr: counter-screen for PLC-beta3 inhibitors: inhibitors of human PLC-gamma1. shares compounds with PLCg1 inh. purified PLC-gamma1, fluorogenic substrate, fluorescence. inhibition, % at 12.3 µM. actives 3.1% (n = 3,300)
PLCbeta3 conf: human PLC-beta3 inhibition, confirmation; shares compounds with PLCg1 inh; purified PLC-beta3, fluorogenic substrate fluorescence; inhibition, % at 12.3 µM; actives 1% (n = 3,300); AID 743261; in the data active = inhibition above about 11%
Each line names hits and unclear results; the compound was inactive in the other large screens (follow-up assays come after a bar, where shown). Rule as the data show it, unless noted: active = inhibition above about 9.5%; inactive = the rest.

CCCCOC(=O)CSc1nc2c(c(=O)[nH]c(=O)n2C)n1C/C=C(\C)Cl	PLCg1 inh 13 | PLCgamma1 ctr inactive | PLCbeta3 conf inactive
COc1cccc(N=Nc2c(N)[nH][nH]c2=O)c1	none
CCC(C)(C)c1ccc(OCC(=O)Nc2ccncc2)cc1	none
COc1cc(C)c(S(=O)(=O)NCc2ccc3c(c2)OCO3)cc1C	none
Cc1cc(NC(=O)C2C3C(=O)N(Cc4ccc(Cl)cc4)C(C(=O)NCc4ccccc4)C34C=CC2(C)O4)no1 (configuration not stated)	PLCb3 inh 13, PLCg1 inh 10 | PLCgamma1 ctr inactive | PLCbeta3 conf inactive
O=C(NCc1ccccc1)C1COc2ccccc2O1 (configuration not stated)	PLCg1 inh 9.8 | PLCgamma1 ctr inactive | PLCbeta3 conf inactive
CCOCCn1c(CN2CCN(CCO)CC2)nc2c1c(=O)n(C)c(=O)n2C	PLCg1 inh 11 | PLCgamma1 ctr inactive | PLCbeta3 conf inactive
O=C(CN1CCCC1)NC12CC3CC(CC(C3)C1)C2	none
COc1cc(C(=O)OCC(=O)N2CCCCC2C)cc(NC(=O)c2cccs2)c1OC (configuration not stated)	none
CCn1ccc(C(=O)N2CCN(c3ncccn3)CC2)n1	none
Cc1ccc(NC(=O)NCCSc2ccc(C)cc2)cc1	none
COc1ccc(CC(=O)NCC2CCCN(Cc3ccc(F)c(OC)c3)C2)cc1 (configuration not stated)	none
O=S(Cc1cc(Oc2ccccc2)nc(-c2ccccc2)n1)c1ccccc1 (configuration not stated)	PLCg1 inh 13 | PLCgamma1 ctr inactive | PLCbeta3 conf inactive
CCOC(=O)c1cnc2c(Cl)cc(Cl)cc2c1NCCCN1CCOCC1	none
Cc1cccc(C)c1NC(=O)CNC(=O)COC(=O)c1ccc(Cl)s1	none (no result: DNA FID counter)
Cc1ccc(SCCNC(=O)C(C)C)cc1	PLCg1 inh 9.7 | PLCgamma1 ctr inactive | PLCbeta3 conf inactive
Cc1ccc(-c2cc(-c3ccccc3)nc(N)c2C#N)o1	none
CCOC(=O)c1ccccc1NC(=O)c1cn(-c2ccc(C)c(C)c2)c(=O)c2ccccc12	PLCg1 inh 9.9 | PLCgamma1 ctr inactive | PLCbeta3 conf inactive
COc1ccc(C(=O)NCC(=O)OCCCOC(=O)CNC(=O)c2ccc(OC)c(OC)c2)cc1OC	PLCg1 inh 12 | PLCgamma1 ctr inactive | PLCbeta3 conf inactive
Cc1ccc[n+](/C(=C\C(=C=[N-])C#N)C(=O)c2ccc(Cl)cc2)c1	PLCg1 inh 9.7 | PLCgamma1 ctr inactive | PLCbeta3 conf inactive
CC(C)Nc1nc(NC(C)C)nc(Nn2cnnc2)n1	none
Cc1cccc([C@@H]2[C@@H]3C(=O)N(Cc4ccccc4)C(=O)[C@@H]3[C@]3(C)C(=O)N(c4cccc(Cl)c4)C(=O)N23)c1	none
Cc1nn(-c2ccccc2)c2c1C1(C(=O)Nc3ccccc31)N1C(=N2)Sc2ccccc21 (configuration not stated)	none (no result: DDE Tn7 FP inh, PLCb3 inh, DDE Tn6 FP inh, PLCg1 inh)
CC(C)(C)c1cc[n+](-c2[nH]c(=O)sc2/C=N/N=C(\[O-])c2cccnc2)cc1	none
O=S(=O)(c1cccs1)N1CCC(CO)(Cc2ccc(Cl)cc2)CC1	PLCg1 inh 10 | PLCgamma1 ctr inactive | PLCbeta3 conf inactive
COc1c(F)c(F)c(C(=O)Nc2ccc(-c3nc4ccccc4[nH]3)cc2)c(F)c1F	none
CCCCN(C(=O)CNC(=O)c1ccco1)C(C(=O)NC1CCCC1)c1ccc(OC)cc1 (configuration not stated)	PLCg1 inh 12 | PLCgamma1 ctr inactive | PLCbeta3 conf inactive
CC(C)CC(=O)NC(=S)Nc1nc(-c2cccc3ccccc23)cs1	PLCg1 inh 16 | PLCgamma1 ctr inactive | PLCbeta3 conf inactive
CC(=O)c1ccc(C(=O)NC2CCCN(Cc3ccc(Cl)cc3)C2)s1 (configuration not stated)	none
CCOC(=O)CC1(C)Oc2ccccc2N1S(=O)(=O)c1ccc(C)cc1 (configuration not stated)	PLCg1 inh 9.8 (no result: DNA FID counter) | PLCgamma1 ctr inactive | PLCbeta3 conf inactive
O=C1CCCC(O)=C1N=Nc1cccc(C(=O)O)c1	none
COCCn1c(SCC(=O)N2CCCc3ccccc32)nc2ccccc2c1=O	none
O=C1[C@H](Cc2ccccc2)NCCCC[C@H](c2ccc(Cl)cc2)N1Cc1ccc(Cl)cc1	none (no result: DNA FID counter)
CCOC(=O)CN1C(=O)S/C(=C/c2ccc(OCc3ccc(C(=O)O)cc3)cc2)C1=O	none
COc1ccc(S(=O)(=O)N2CCN(CCOc3ccc(Br)cc3)CC2)cc1OC	PLCg1 inh 10.9 (no result: DNA FID counter) | PLCgamma1 ctr inactive | PLCbeta3 conf inactive
O=C1NC(=S)SC1=Cc1ccccc1Cl	none (no result: DNA FID counter)
Cc1ccc(C)c(NC(=O)CN(C)C(=O)Cc2ccc(Cl)cc2Cl)c1	none
Cc1ccc(OCCCCNC(C)c2ccccc2)c(C)c1 (configuration not stated)	PLCg1 inh 13 | PLCgamma1 ctr inactive | PLCbeta3 conf inactive
CC(=O)N(C)c1ccc(N=Nc2c(C)[nH]n(C(N)=S)c2=O)cc1	none
COc1ccc([N+](=O)[O-])cc1NC(=O)CSCc1ccc(Br)cc1	PLCg1 inh 10.6 | PLCgamma1 ctr inactive | PLCbeta3 conf inactive
CCCCN(C(=O)COc1ccc(C)cc1OC)c1c(N)n(CCC)c(=O)[nH]c1=O	PLCg1 inh 12 | PLCgamma1 ctr inactive | PLCbeta3 conf inactive
Nc1ccc(O)c([N+](=O)[O-])c1	PLCg1 inh 21 (no result: DNA FID counter) | PLCgamma1 ctr 19 | PLCbeta3 conf inactive
O=C(NCCO)c1cccc2c1C(=O)c1ccccc1-2	none
CSc1nc(C)c(Cc2ccccc2)c(=O)[nH]1	PLCg1 inh 11 | PLCgamma1 ctr inactive | PLCbeta3 conf inactive
O=S1(=O)N=C2CCCCCN2C(c2ccc(Cl)cc2)N1 (configuration not stated)	PLCg1 inh 10 | PLCgamma1 ctr inactive | PLCbeta3 conf inactive
O=C1/C(=C/c2cccnc2)CCc2c1[nH]c1ccccc21	none
O=C(Nc1cccc([N+](=O)[O-])c1)Nc1cccc([N+](=O)[O-])c1	none
Cc1cnn(Cc2ccccc2)c1N	PLCg1 inh 10 | PLCgamma1 ctr inactive | PLCbeta3 conf inactive
C=CCn1c(Cc2csc(N)n2)nnc1SCC(=O)OCC	none
COc1ccc(NC(=O)C(=O)N/N=C/c2cccnc2)cc1	none
